The values that follow come from article PMC4773674 (Journal of Diabetes Investigation, 2015).

A short description of data set [1]: Serum IDeg pharmacokinetics. In kind it is in vivo, Japanese patients with type 1 diabetes. In a few lines:
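Serum drug levels were measured by specific sandwich ELISA. Troughs were drawn before each of 6 once-daily doses given at 20.00 h. After the last dose, samples were taken every 1–2 h to 24 h, then at 30, 36, 48, 72, 96 and 120 h. Post-hoc steady-state time was the time from first dose until troughs exceeded 90% of final plateau.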

The nature of data set [2]: Safety: adverse events, hypoglycemic episodes, injection-site reactions. In kind it is in vivo, Japanese patients with type 1 diabetes. In a few lines: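 Randomized, double-blind, two-period crossover trial with once-daily […] dosing at 20.00 h for 6 days; periods separated by 7–21-day washout; insulin aspart boluses allowed. Safety end-points: AEs, injection-site reactions, ECG, vital signs, labs. Confirmed hypoglycemia: severe (ADA definition), plasma glucose <3.1 mmol/L, or full blood glucose <2.8 mmol/L.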

For data set [3] the following is noted: cited from earlier work.

Turning to insulin degludec [IDeg], the “Time to steady state (trough concentrations exceeding 90% of final plateau)” value in data set [1] (once-daily dosing, all Japanese patients, confirmed by post-hoc analyses) was in the range of 2 to 3 days. Also, in data set [1] (steady state, 120 h = end of observation period, Japanese patients), the “Time for which serum IDeg was detectable after the last dose” value was “at least 120 h”. In addition, the Tolerability result in data set [2] (6 days of once-daily 0.4 U/kg, 22 Japanese type 1 diabetes patients) was “well tolerated”. Besides, in data set [2] (after treatment with IDeg), the Injection-site reactions entry is given as “no injection‐site reactions were recorded” and the “Serious AEs” value was “No serious AEs occurred”. The “Treatment-emergent AEs (other than hypoglycemia), number” value in data set [2] (after treatment with IDeg, all AEs mild) was “three”. In addition, the “Patients with confirmed treatment-emergent hypoglycemic episodes, number” value in data set [2] (fixed dose 0.4 U/kg) worked out at 13 patients. The “Confirmed treatment-emergent hypoglycemic episodes, number” value in data set [2] (fixed dose 0.4 U/kg, confirmed = severe, or plasma glucose <3.1 mmol/L) turned out to be 93. The “AUCτ,SS, 24-h exposure” value in data set [3] (Caucasian patients, 0.4 U/kg) is 82,612 pmol h/L. Besides, the “Time to steady state” value in data set [3] (previously shown) is 2 to 3 days.
